Experimental data from ChEMBL document CHEMBL1275299, “Synthesis and anti-inflammatory activity of derivatives of coumarino-lignoid, cleomiscosin A and its methyl ether” (2010).

Assays:
Format in all cases: functional
[1] = Antiinflammatory activity in Swiss albino mouse macrophage assessed as inhibition of LPS-induced IL-6 production at 1 ug/ml treated 30 mins before LPS challenge measured after 24 hrs by ELISA
Summary of the method: (§1)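 Peritoneal macrophages from 8-week-old female Swiss albino mice, elicited by i.p. 1% peptone (1 mL) 3 days before harvest and collected by PBS (pH 7.4) lavage, were used at 2 × 10^6 live cells/mL. Cells were kept in RPMI 1640 with 10% heat-inactivated FCS and penicillin/streptomycin at 37 °C, 5% CO2. Adherent cells were kept after 2 h. Compounds were given in DMSO, with a DMSO vehicle control. LPS was 0.5 µg/mL. Cytokines were measured in supernatants by mouse sandwich ELISA kits. n = 4, Student t-test versus vehicle.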

[2] = Antiinflammatory activity in Swiss albino mouse macrophage assessed as inhibition of LPS-induced IL1-beta production at 1 ug/ml treated 30 mins before LPS challenge measured after 24 hrs by ELISA; summary of the method: as §1
[3] = Antiinflammatory activity in Swiss albino mouse macrophage assessed as inhibition of LPS-induced TNFalpha production at 1 ug/ml treated 30 mins before LPS challenge measured after 24 hrs by ELISA; summary of the method: as §1
[4] = Antiinflammatory activity in Swiss albino mouse macrophage assessed as inhibition of LPS-induced TNFalpha production at 10 ug/ml treated 30 mins before LPS challenge measured after 24 hrs by ELISA; summary of the method: as §1
[5] = Antiinflammatory activity in Swiss albino mouse macrophage assessed as inhibition of LPS-induced IL1-beta production at 10 ug/ml treated 30 mins before LPS challenge measured after 24 hrs by ELISA; summary of the method: as §1
[6] = Antiinflammatory activity in Swiss albino mouse macrophage assessed as inhibition of LPS-induced IL-6 production at 10 ug/ml treated 30 mins before LPS challenge measured after 24 hrs by ELISA; summary of the method: as §1

| SMILES | inhibition at 1 µg/mL [1] | inhibition at 1 µg/mL [2] | inhibition at 1 µg/mL [3] | inhibition at 10 µg/mL [4] | inhibition at 10 µg/mL [5] | inhibition at 10 µg/mL [6] |
| --- | --- | --- | --- | --- | --- | --- |
| O=C(O)Cc1ccccc1Nc1c(Cl)cccc1Cl [DICLOFENAC SODIUM] | 51.1% | 38.5% | 46.5% | – | – | – |
| COc1cc([C@H]2Oc3c(OC)c([N+](=O)[O-])c4ccc(=O)oc4c3O[C@@H]2COC(C)=O)ccc1OC(C)=O | 87.2% | 70.4% | 70.5% | 67.8% | 65.3% | 82% |
| COc1ccc([C@H]2Oc3c(OC)c(Br)c4ccc(=O)oc4c3O[C@@H]2CO)cc1OC | 59.8% | 50.1% | 44.8% | 42% | 44.7% | 60% |
| COc1ccc([C@H]2Oc3c(OC)c(Cl)c4ccc(=O)oc4c3O[C@@H]2CO)cc1OC | 57.5% | 59.2% | 50.2% | 49.6% | 40.1% | 56.2% |
| COc1cc([C@H]2Oc3c(OC)c([N+](=O)[O-])c4ccc(=O)oc4c3O[C@@H]2CO[N+](=O)[O-])c([N+](=O)[O-])cc1OC | 81.4% | 59.1% | 64.8% | 60.6% | 53.3% | 79% |
| COc1cc([C@H]2Oc3c(OC)c(Br)c4ccc(=O)oc4c3O[C@@H]2COC(C)=O)ccc1O | 60.2% | 55.3% | 54.5% | 54.2% | 58.8% | 52.5% |
| COc1cc([C@H]2Oc3c(OC)c([N+](=O)[O-])c4ccc(=O)oc4c3O[C@@H]2CO)c([N+](=O)[O-])cc1OC | 86.4% | 72% | 76.6% | 78% | 70.2% | 80.2% |
| COc1cc([C@H]2Oc3c(OC)cc4ccc(=O)oc4c3O[C@@H]2COC(C)=O)ccc1O [DURANTIN A] | 81.9% | 109% | 73.3% | 76.2% | 74.8% | 78.3% |
